Compound activity deposited in PubChem by several laboratories.
This is a sample that favours compounds with a hit; in the whole collection about 3.1% have one here.
UHRF1 binding: human UHRF1 methylated DNA binding inhibitors; hit rate 0.75% among 370,000; Q96T88; UHRF1 binding to methylated oligo, TR-FRET; inhibition, % at 4.4 µM; in the data active means inhibition above about 21%;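 further: UHRF1 SRA domain binding a hemimethylated CpG hairpin DNA probe; 0% = median of test compound wells and 100% = reference inhibitor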
Target sequence (Q96T88 whole entry, looked up, the tested form may be a part): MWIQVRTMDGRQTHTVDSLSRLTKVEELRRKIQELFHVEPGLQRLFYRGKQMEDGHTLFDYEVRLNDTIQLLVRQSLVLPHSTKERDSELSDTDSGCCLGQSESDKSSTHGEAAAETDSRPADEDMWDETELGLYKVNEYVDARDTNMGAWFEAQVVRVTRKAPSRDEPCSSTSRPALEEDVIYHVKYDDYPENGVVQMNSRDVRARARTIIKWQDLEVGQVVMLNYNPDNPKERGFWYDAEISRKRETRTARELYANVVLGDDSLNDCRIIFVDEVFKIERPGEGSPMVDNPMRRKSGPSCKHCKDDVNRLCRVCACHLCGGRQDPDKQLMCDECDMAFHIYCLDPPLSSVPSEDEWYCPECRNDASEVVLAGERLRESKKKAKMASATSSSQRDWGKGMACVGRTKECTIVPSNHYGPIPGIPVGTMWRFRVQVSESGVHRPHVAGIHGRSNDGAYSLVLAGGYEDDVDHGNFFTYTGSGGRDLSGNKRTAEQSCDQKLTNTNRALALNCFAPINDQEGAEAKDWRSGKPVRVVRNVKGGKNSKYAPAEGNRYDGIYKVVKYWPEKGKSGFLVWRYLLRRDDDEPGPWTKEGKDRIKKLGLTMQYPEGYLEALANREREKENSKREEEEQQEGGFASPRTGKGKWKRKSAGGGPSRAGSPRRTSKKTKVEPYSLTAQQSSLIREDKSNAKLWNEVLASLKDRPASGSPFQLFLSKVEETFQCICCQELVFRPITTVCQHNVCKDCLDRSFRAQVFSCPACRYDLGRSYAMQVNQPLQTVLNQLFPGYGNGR
LEDGF integ inh: blocks HIV-1 LEDGF/p75-dependent DNA integration | TR-FRET IN-LEDGF/p75 DNA integration, Eu/Cy5 | inhibition, % at 3.7 µM | hit rate 0.64% among 370,000;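 active means inhibition above the screen-wide mean plus 3 SD, cut at about 13% in these data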;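 further: signal is the Cy5 over europium emission ratio at 671 and 618 nm; 0% = plate median of compound wells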
CSN deneddyl inh: CSN deneddylation inhibition. inhibition, % at 12.5 µM. Purified CSN, SCF-Nedd8-OG deneddylation, fluorescence polarization. Q92905. hit rate 0.38% among 360,000. AID 651999;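 active means pattern-corrected inhibition above about 35%, with an unprinted fluorescence ratio check between 0.5 and 1.5, limit read from the data, passing the limit was not always enough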;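 further: 0% = enzyme with substrate and 100% = substrate without enzyme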
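Assay system: purified human Csn5 enzyme expressed in HEK293T cells; Input: 0.24 nM Csn5 enzyme, final concentration; Reagent: 10 nM SCFSkp2-Nedd8OG; Compound dosing: 12.5 µM single point; Times: reaction 90 min, room temperature; Technique: fluorescence polarization readout.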
rCAG binder: r(CAG) repeat RNA binding; TO-PRO-1 dye displacement fluorescence; hit rate 1.3% among 370,000; inhibition, % at 3 µM;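 active means inhibition above the plate cutoff, the mean of all test compounds on that plate plus 3 SD, cut at about 35% in these data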;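 further: 0% = DMSO alone and 100% = 100 µM mitoxantrone as full dye displacement; higher means more dye released from RNA so lower well fluorescence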
ATG4B inhibitor: inhibitors of human ATG4B cysteine protease. inhibition, % at 8.33 µM. Q9Y4P1. hit rate 0.51% among 340,000. ATG4B cleavage of LC3-PLA2, NBD-HPC fluorescence, 1 h. AID 504462; in the data active means inhibition above about 40%
MBD2 DNA inh: blocks human MBD2 binding to methylated DNA; AID 686964; inhibition, % at 4.4 µM; hit rate 0.31% among 370,000; TR-FRET, MBD2 binding to methylated oligonucleotide; Q9UBB5; in the data active means inhibition above about 13%
Active calls of the source: *; . = no result given.

SMILES	UHRF1 binding	LEDGF integ inh	CSN deneddyl inh	rCAG binder	ATG4B inhibitor	MBD2 DNA inh
Cn1cnnc1SCC(=O)Nc1sc2c(c1C(N)=O)CCC2	25.1*	5.8	49.7*	25.9	29.3	9.6
COc1ccc(C(=O)Nc2ccccc2C(=O)O)cc1NC(=O)C(c1ccccc1)c1ccccc1	1.2	1.5	3.8	81.8*	26.1	1.4
COc1ccccc1Cc1c(-c2ccc(C)cc2)nc2ccc(Br)cn12	-0.9	-1.8	99.9*	12.6	.	0.7
Cc1cc(N2CCN(CCO)CC2)n2nc(C)nc2n1	-3.5	3.5	.	2.1	.	-3.5
COCCCNC(=O)CSc1ccsc1[N+](=O)[O-]	1.1	2.8	1.1	6.9	1.6	-0.8
CCCC(NC(=O)CCc1c(C)c2cc3c4c(oc3c(C)c2oc1=O)CCCC4)C(=O)O (stereo unspecified)	-3.2	5.5	-1.6	35.8*	10.2	4.5
Cc1cccn2c(=O)c(/C=C(\C#N)C(=O)NCc3ccco3)c(N3CCCCCC3)nc12	-1.4	-2.4	107.4	-0.5	24.4	3.3
CCS(=O)(=O)NCC(c1cccnc1)N1CCN(c2ccc(OC)cc2)CC1 (stereo unspecified)	21.9*	0.6	-3.6	4.3	-1.4	2.8
Cc1ccc(S(=O)(=O)N2CCCC2c2cccc3[nH]cc(C)c23)cc1 (stereo unspecified)	-1.7	3.8	.	2.9	.	4.8
COC(=O)Cn1c(C)c(/C=C/c2cc[n+](C)cc2)c2ccccc21	-204.6	5.6	69.5*	-116.8	-2.9	-58.5
Cc1ccc(NC(=S)Nc2cccc3cnccc23)c(C)c1	18.6	0.2	10.7	2.1	-4.9	-8.6
CCCCc1c(-c2ccccc2OC)ncn1Cc1ccc(C(C)(C)C)cc1	27.6*	2.6	.	0.4	.	-4.7
Cc1ccc(S(=O)(=O)N2C[C@]3(O)C[C@@H]4C(=O)N(c5ccccc5)C(=O)[C@@H]4C[C@]3(OC(=O)NCc3ccccc3)C2)cc1	22.6*	0.7	4.8	5.3	.	8.6
O=C1NC[C@H](CC2CCCCC2)N(CCc2cc(C(F)(F)F)cc(C(F)(F)F)c2)C1=O	-0.9	1.8	48.3*	-0.4	.	-6.3
NS(=O)(=O)c1cccnc1Nc1c(Cl)cccc1Cl	20.9*	-1.7	-3.1	4.4	-6.5	1.3
CC(C)CN1C(=O)[C@@]2(CC(=O)N(C)C2c2ccccc2)c2cc(-n3cc(CN(C)C)nn3)ccc21 (stereo partly specified)	8.4	-2.3	.	3.4	.	2.0
O=C(OCCNc1ccc(C(F)(F)F)cc1[N+](=O)[O-])c1cc2ccccc2oc1=O	-2.2	3.8	95.0*	0.1	-8.0	-6.5
C[C@@H]1CCCCO[C@@H](CN(C)C(=O)CCC(F)(F)F)[C@@H](C)CN([C@H](C)CO)C(=O)c2cc(NS(=O)(=O)c3cccs3)ccc2O1	22.0*	7.6	.	3.7	.	6.3
Cc1ccc(-c2nc3c4ccccc4ccn3c2Cc2ccccc2)cc1	21.2*	0.8	2.6	3.6	.	8.1
Cc1c(C)c(C)c(C(=O)c2ccc(NC(=O)c3ccccc3C(=O)O)cc2)c(C)c1C	2.5	4.1	1.0	9.3	94.0*	-6.9
COc1cc2c(cc1OC)C(SC)=NC1(CCCC1)C2	27.2*	-3.1	4.9	1.2	0.1	10.0
CC(C)C[C@@H](COCc1ccc([N+](=O)[O-])cc1)N1CCN(C(=O)c2ccc(C(F)(F)F)cc2)CCC1=O	21.5*	-1.8	0.8	-0.7	.	5.0
O=C(c1ccccc1NS(=O)(=O)c1ccc([N+](=O)[O-])cc1[N+](=O)[O-])N1O[C@@H]2C=C[C@H]1C2	-5.1	3.7	8.2	35.1*	-2.6	6.5
CC(=O)OC12CCCN(C1)/C(=C/c1cccc(N(C)C)c1)C2 (stereo unspecified)	-1.1	-2.6	.	-0.8	.	-3.6
O=C(N=Nc1c(O)[nH]c2c(Cl)cc(Cl)cc12)c1ccccc1O	-3.4	-1.6	.	6.1	.	1.1
SMILES	UHRF1 binding	LEDGF integ inh	CSN deneddyl inh	rCAG binder	ATG4B inhibitor	MBD2 DNA inh
COc1ccc([C@H]2Oc3cc(O)cc(O)c3C(=O)C2[C@@H]2C(=O)c3c(O)cc(O)cc3O[C@@H]2c2ccc(OC)cc2)cc1 (stereo partly specified)	0.9	3.7	.	58.1*	-13.4	-0.7
CCc1ccc(NC(=S)Nc2cccc3cnccc23)cc1	-1.1	5.8	38.2*	5.0	-10.7	-9.2
Cc1ccccc1CN1CCCCC(NC(=O)C2CCC2)C1=O (stereo unspecified)	-2.1	7.5	.	0.6	.	-0.3
CC(=O)Nc1ccc(-c2nc3ccccc3c(=O)o2)cc1	-0.9	-0.5	7.2	2.2	-1.8	-3.3
COc1ccccc1NC(=O)CCN1C(=O)/C(=C/c2cc(OC)c(OC)c(OC)c2)SC1=S	1.2	3.0	-4.5	-0.8	1.3	3.0
Fc1cccc(Cc2c(-c3cccc(Br)c3)nc3c(Cl)cc(C(F)(F)F)cn23)c1	0.1	3.6	2.4	7.8	.	0.9
Cn1c(SCC(=O)Nc2ccccc2-c2ccccc2)nnc1-c1ccccc1	1.7	0.2	.	2.0	.	4.3
O=C1/C(=C/c2ccc(O)cc2)COc2ccccc21	-3.1	-1.1	89.4*	6.9	0.8	-0.1
Cc1ccc(S(=O)(=O)/N=C2\C=C(Nc3ccc(O)cc3)C(=O)c3ccccc32)cc1	.	.	4.2	.	16.6	.
COc1ccc(-c2nc3c4ccccc4ccn3c2Cc2ccc(C)cc2)cc1OC	9.5	0.5	-1.7	5.4	.	4.2
CN(C)CCCN(C(=O)c1ccco1)c1nc(-c2ccc(Cl)cc2)cs1	81.3*	3.4	0.1	0.3	-0.3	0.3
N/C(=N\OC(=O)/C=C/c1ccccc1)c1ccccn1	24.1*	-2.9	-2.7	-0.3	-0.2	2.9
CN(Cc1ccc(F)cc1)C(=O)c1cccc2c1C(=O)N(Cc1cccnc1)C2	-1.3	0.9	.	-0.9	.	6.0
COc1ccc(NC(=O)CSc2nnc(-c3ccco3)n2N)cc1Cl	22.5*	-0.9	-1.4	2.2	-0.2	-0.9
CCC[C@H]1[C@@H](NC(=O)C2CCCCC2)CC[C@@]23CCCN2C(=O)CCC[C@@H]13	2.5	7.4	.	.	.	-3.8
O=C(C1CCCN(S(=O)(=O)c2ccc([N+](=O)[O-])cc2)C1)N1CCN(Cc2ccccc2)CC1 (stereo unspecified)	2.0	2.2	.	0.2	.	0.4
CC(C)(C)c1ccc(S(=O)(=O)NCCN2CCOCC2)cc1	0.9	3.6	-3.6	0.9	.	2.4
CCCN1CCS(=O)(=O)N(Cc2cn(Cc3ccc(Cl)cc3)nn2)C(C(=O)OC)C1 (stereo unspecified)	8.6	2.3	.	-2.8	.	2.5
COc1ccc(N(CC(C)C)S(=O)(=O)c2nnc(NC(=O)c3ccco3)s2)cc1	-0.5	2.5	9.9	75.7*	1.7	1.4
O=C(O)c1cccc(Cn2c(Cl)c(/C=N/NC(=O)c3ccccc3)sc2=O)c1	-2.2	0.9	-5.7	6.4	-1.7	-4.7
CC(=O)Nc1ccc2c(c1)C(=O)N(C)[C@H]1CC[C@H](CC(=O)NCc3ccc(F)cc3)O[C@@H]1CO2	3.8	7.9	.	1.3	.	5.7
CCn1c(SCC(=O)NN=Cc2ccc(C(=O)O)cc2)nc2ccccc21	-0.1	2.7	.	1.1	.	1.4
